Screening results: PubChem BioAssay, several laboratories
TNAP inh noacc: human TNAP enzyme inhibitors, primary screen, biochemical, luminescent, no phosphate acceptor, uHTS; purified TNAP, CDP-star luminescence, 30 min; Alkaline phosphatase, tissue-nonspecific isozyme (Homo sapiens), P05186; inhibition, % at 20 µM; AID 1012, 2008; actives 0.26% (n = 200,000);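 active = tissue-nonspecific alkaline phosphatase inhibition above about 50% at 20 µM in the single-dose screen, limit read from the data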;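 note: 0% = DMSO negative control and 100% = EDTA positive control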
Target sequence (P05186 whole entry, looked up): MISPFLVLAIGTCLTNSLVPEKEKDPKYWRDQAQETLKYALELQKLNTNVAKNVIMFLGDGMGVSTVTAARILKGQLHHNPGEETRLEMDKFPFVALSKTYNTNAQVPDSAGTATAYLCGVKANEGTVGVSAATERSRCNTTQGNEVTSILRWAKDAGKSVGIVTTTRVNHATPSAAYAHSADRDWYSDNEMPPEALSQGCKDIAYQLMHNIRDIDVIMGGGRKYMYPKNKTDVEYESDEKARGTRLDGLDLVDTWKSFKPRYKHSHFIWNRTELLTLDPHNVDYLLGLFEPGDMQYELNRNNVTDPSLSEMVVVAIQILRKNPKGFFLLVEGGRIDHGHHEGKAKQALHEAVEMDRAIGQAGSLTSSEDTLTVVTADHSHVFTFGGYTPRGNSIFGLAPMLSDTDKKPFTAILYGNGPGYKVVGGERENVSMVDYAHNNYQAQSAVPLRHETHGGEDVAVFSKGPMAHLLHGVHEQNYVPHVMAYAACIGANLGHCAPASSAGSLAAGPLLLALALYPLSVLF
PTEN del growth: growth suppression of PTEN-null HCT116, primary screen, cell-based, CellTiter-Glo | viability, % at 10 µM | actives 1.2% (n = 140,000) | AID 827, 2007 | HCT116 PTEN-null viability, 60 h; hits give low values;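 active = viability at or below a set limit, 4 SD under the median of all tested compounds, cut at about 3.7% in these data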;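 note: PTEN knockout HCT116 line with beta catenin targeted HCT116 as companion control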
bCat KO growth: primary screen for growth suppressors in beta-catenin knockout HCT116 cells (colon tumor, human); HCT116 beta-catenin knockout viability, CellTiter-Glo, 60 h; hits give low values; viability, % at 10 µM; actives 1.5% (n = 140,000);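 active = viability at or under a set limit, the compound median less 4 SD, cut at about 6% in these data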;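 note: 0% = Hyamine 1622 control at 20 µM and 100% = untreated cell control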
TNAP inh hi DEA: human TNAP enzyme inhibitors, primary screen, biochemical, luminescent, high phosphate acceptor level, uHTS. AID 1135, 2008. purified TNAP, CDP-star luminescence, 1 M DEA. inhibition, % at 20 µM. actives 0.03% (n = 200,000). Alkaline phosphatase, tissue-nonspecific isozyme (Homo sapiens), P05186;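 active = over 50% inhibition of tissue-nonspecific alkaline phosphatase at 20 µM in the single-dose screen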;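 note: plate controls were DMSO wells for no effect and EDTA-quenched wells as full inhibition for full effect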
TNAP act hi DEA: TNAP activators at high phosphate acceptor level, primary screen, biochemical, luminescence, uHTS; Alkaline phosphatase, tissue-nonspecific isozyme (Homo sapiens), P05186; purified TNAP, CDP-star luminescence, 1 M DEA, 30 min; hits give high values; 0 = EDTA background, 1 = DMSO-only activity; activation factor at 20 µM; 200,000 tested, under 10 active;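 active = activation factor at least 2 at 20 µM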
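Test system – human TNAP · Doses – 20 µM single point · Incubation – 30 min, room temperature · Signal – luminescent substrate turnover signal · Read-out basis – activation factor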
L major viab: Leishmania major promastigote growth inhibition, primary screen. Leishmania major promastigotes, resazurin fluorescence viability. inhibition, % at 10 µM. actives 9% (n = 200,000); in the data active = inhibition above about 50%;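 note: promastigotes grown with compound for 44 hours at 28 °C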
The depositor's hits bear a star; / = not tested or not shown. Sampled rows, rich in hits. Any-hit rate of the full collection: about 9.6%.

SMILES	TNAP inh noacc	PTEN del growth	bCat KO growth	TNAP inh hi DEA	TNAP act hi DEA	L major viab
Cc1c(CCOC(=O)CC23CC4CC(CC(C)(C4)C2)C3)sc[n+]1CC(=O)c1ccccc1	0.9	/	/	24.1	0.8	92.4*
CC1CCc2c(sc(NC(=O)CCCn3cnc([N+](=O)[O-])n3)c2C(N)=O)C1 (centres undefined)	-9.9	/	/	-2.7	1	92.3*
O=C(O)CCC(NC(=O)C(Cc1ccc2c(c1)OCO2)NC(=O)c1ccccc1)C(=O)O (centres undefined)	-6.5	104.7	93.4	-0.2	1	12.0
CC(C)c1ccc(/C=C(\c2nc3ccccc3[nH]2)S(=O)(=O)c2ccccc2)cc1	-5.6	1.9*	1.8*	-2.8	1	100.4*
O=C(CSc1ncn[nH]1)NCCC(c1ccccc1)c1ccccc1	54.8*	93.7	90.9	50.9*	0.5	-2.4
Brc1cccc(CNCCCN2CCOCC2)c1	-10.7	/	/	-2.5	1	21.8
O=C1CSC(=S)N1Cc1cccnc1	-121.7	3.2*	3.9*	-1.7	1	100.0*
COc1cc(C=O)ccc1OCc1ccc(Cl)nc1	-2.1	/	/	-5.1	1.1	2.3
CCC(C)C(NC(=O)C1CCC(C)CC1)C(=O)NC(CCSC)C(=O)OC (centres undefined)	-14.1	98.3	91.9	-3.9	1	68.3*
C=CCc1cc(Cl)ccc1OCCOCCN(C)C	-2.5	/	/	-0.7	1	100.1*
COc1ccc(/C=C/C(=O)c2ccc(Cl)s2)cc1O	14.3	3.8	3.4*	21.7	0.8	91.6*
CCC(C)n1c(C)nc2c(c1=O)c1nc3ccccc3nc1n2CCC1=CCCCC1 (centres undefined)	-10.6	43.4	37.0	-5.7	1.1	56.5*
Cc1ccc(C)c(CSc2ccc3nnc(-c4ccccn4)n3n2)c1	-6.8	/	/	-6.9	1.1	21.4
C/C(=N\NC(=O)c1cccc(N/N=C(\C)c2ccco2)c1)c1ccco1	-16.6	/	/	-2.6	1	-13.8
CC(O)C(=O)N/N=C/c1ccccc1C(=O)O (centres undefined)	-9.4	/	/	-4.4	1	-7.3
COC(=O)C1=C(C)N(c2ccc(F)c(Cl)c2)C(=O)C1	-7.2	50.1	19.4	1.0	1	21.9
O=C1CC(c2cccc(Cl)c2)Cc2nc(N3CCN(c4ccccc4)CC3)ncc21 (centres undefined)	-9.2	77.5	78.7	-1.9	1	-2.3
Brc1cccc(-c2nnc3sc(CN4CCCCC4)cn23)c1	-16.7	81.9	76.4	-6.0	1.1	5.1
O=[N+]([O-])c1cccc(/C=N/Nc2nc(N3CCCCC3)nc(N3CCCCC3)n2)c1	-2.7	/	/	-1.7	1	75.8*
O=C(CN1CCN(Cc2ccc3c(c2)OCO3)CC1)Nc1ccc2c(c1)OCCO2	-6.4	83.4	89.4	-1.7	1	90.8*
COc1ccccc1C1=NOC(Cn2c(=O)c3c(ncn3C)n(C)c2=O)C1 (centres undefined)	3.9	89.6	102.3	-6.3	1.1	17.6
Cc1cc2ncn(CCC(=O)NC(C)(C)C)c2cc1C	2.6	/	/	3.8	1	2.1
COC(=O)[C@@]1(Cc2ccc(OC)cc2)[C@H]2c3cc(C(=O)N4CCCC4)n(Cc4ccc(C)o4)c3C[C@H]2CN1C(=O)c1ccccc1	-8.5	11.6	15.9	-4.3	1	53.2*
Cc1cccc(CNc2ncc(-c3cccc([N+](=O)[O-])c3)n2C)c1	-5.7	/	/	-7.9	1.1	16.7
COc1cc(/C=N\Nc2nc3ccccc3o2)cc(OC)c1OC	-2.5	71.1	80.8	6.6	0.9	3.2
SMILES	TNAP inh noacc	PTEN del growth	bCat KO growth	TNAP inh hi DEA	TNAP act hi DEA	L major viab
Cc1ccc(CC(NC(=O)c2ccccc2)C(=O)NC(Cc2ccccc2)C(=O)O)cc1 (centres undefined)	-8.5	/	/	-2.3	1	14.3
C=CCn1c(N)c(C(=O)OCCC)c2nc3ccccc3nc21	-11.3	105.9	92.9	-8.3	1.1	99.6*
CC1=NN(Cc2ccccc2)C(=O)/C1=C\c1ccc(N(C)C)cc1	35.3	96.5	90.1	6.3	0.9	-1.4
COCCCN1C(=O)c2[nH]nc(-c3ccccc3O)c2C1c1ccc(Cl)cc1 (centres undefined)	-23.1	36.2	42.3	-3.1	1	66.2*
COc1cc(C)ccc1OCCCCN1CC(C)OC(C)C1 (centres undefined)	-11.6	90.2	85.5	-4.5	1	96.9*
CN(C)S(=O)(=O)c1cc(NC(=O)COC(=O)C2CSC3(C)CCC(=O)N23)ccc1Cl (centres undefined)	-11.6	84.3	91.2	-3.1	1	-3.6
CCOc1ccc(Cl)cc1S(=O)(=O)N1CCN(c2ccc(C)c(C)c2)CC1	-6.9	70.0	67.2	-6.3	1.1	89.0*
FC(F)(F)c1ccc(NC(=S)NC2CCCCC2)cc1	-5.7	/	/	-7.1	1.1	8.8
Cn1c(=O)[nH]c(=O)c2c1nc(Br)n2CC(O)COc1ccc(Cl)cc1 (centres undefined)	-6.5	/	/	-3.9	1	-2.1
CC1CCCN(S(=O)(=O)c2ccc(C(=O)Nc3nnc(-c4ccccn4)o3)cc2)C1 (centres undefined)	-10.3	/	/	-5.2	1.1	7.6
O=[N+]([O-])c1ccc(N/N=C\c2ccccc2OCc2ccccc2)cc1	23.5	96.5	91.8	22.9	0.8	53.4*
CCOc1ccc(NC(=O)NCc2cccnc2)cc1	-6.7	/	/	-5.9	1.1	4.0
CCN(CC)C(=S)SCC(=O)NC12CC3CC(CC(C3)C1)C2	-4.7	80.9	84.7	-2.4	1	-2.5
CCCC(C)NC(=O)CSc1nc2ccc(C)cc2[nH]1 (centres undefined)	-19.1	/	/	-1.6	1	-2.8
CCc1cccc(CC)c1NC(=O)/C(C#N)=C/c1ccccc1C(F)(F)F	-1.0	1.8*	1.5*	4.6	1	97.4*
Cc1c(CNC2CCCC2)c(C(=O)O)c(C)n1Cc1ccccc1	-14.2	92.3	91.3	1.0	1	6.6
CN1CCN(C2=Cc3ccccc3Sc3cc(F)c(Cl)cc32)CC1	-7.8	27.5	21.7	-2.5	1	92.5*
O=C(CSc1ccc(Cl)cc1)NC1CCCC1	-15.0	86.7	78.2	-5.9	1.1	1.4
COc1ccc(OC)c(NC(=O)CN(Cc2ccccc2)S(C)(=O)=O)c1	-8.3	/	/	-1.5	1	4.8
O=C(N/N=C/c1c[nH]c2ccccc12)c1cc(-c2ccccc2)n[nH]1	87.4*	80.8	79.2	16.3	0.8	79.1*
